ED50 data for five compounds are collected here from ChEMBL document CHEMBL1123647, “(+)-cis-8-Hydroxy-1-methyl-2-(di-n-propylamino)tetralin: a potent and highly stereoselective 5-hydroxytryptamine receptor agonist” (1987).

What all share (type): functional
What all share (details): sc

Test [1] concerns Rattus norvegicus. The test can be described thus: Effective dose required for half maximal decrease of 5-HTP formation after subcutaneous administration of compound in striatum tissue of rat brain. The procedure, abridged: (§1)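 Reserpinized rats (reserpine 5 mg/kg ip, in glucose solution with a little acetic acid). Compounds were dissolved in saline, pH near neutral, and given sc. Brain 5-HTP was measured by HPLC with electrochemical detection. ED50 is the dose giving a half-maximal decrease of 5-HTP formation in that brain part, from a dose-response curve of five to six dose levels, n = 3-4.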

Test [2] concerns Rattus norvegicus. The test can be described thus: Effective dose required for half maximal decrease of DOPA accumulation after subcutaneous administration in striatum tissue of rat brain. The procedure, abridged:
(§2)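 Reserpinized rats (reserpine 5 mg/kg ip) received compound in saline sc. Brain DOPA was measured by HPLC with electrochemical detection. ED50 is the dose giving a half-maximal decrease of DOPA formation, from a dose-response curve of three to five dose levels, n = 3. Maximal reduction was taken as 65% of control for limbic tissue and 80% for striatum.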

The test system of test [3] is Rattus norvegicus. Put plainly: Effective dose required for half maximal decrease of 5-HTP formation after subcutaneous administration of compound in limbic tissue of rat brain. Summed up:
as §1

Test [4] relates to Rattus norvegicus. The test can be described thus: Effective dose required for half maximal decrease of DOPA accumulation after subcutaneous administration in limbic tissue of rat brain. Summed up:
as §2

Test [5] concerns Rattus norvegicus. The test can be described thus: Effective dose required for half maximal decrease of 5-HTP formation after subcutaneous administration of compound in hemispheres (cortex) for rat brain. Summed up:
as §1

The ED50 is the midpoint of the dose-response relation. High values mean weaker potency, low ones greater potency.

For `CCCN(CCC)[C@@H]1CCc2cccc(OC)c2[C@@H]1C`, the ED50 was 0.6 µmol/kg with Rattus norvegicus [1]; 1.88 µmol/kg with Rattus norvegicus [2]; 0.53 µmol/kg in the test on Rattus norvegicus [3]; 1.71 µmol/kg in the test with Rattus norvegicus [4]; 0.77 µmol/kg in the test with Rattus norvegicus [5].
The like results for `CCCN(CCC)[C@@H]1CCc2cccc(O)c2C1` were, in that order, 0.065 µmol/kg, > 45 µmol/kg, 0.061 µmol/kg, > 45 µmol/kg and 0.077 µmol/kg.
For `CCCN(CCC)[C@@H]1CCc2cccc(OC)c2[C@H]1C`, in that order: > 50 µmol/kg, > 50 µmol/kg, > 50 µmol/kg, > 50 µmol/kg and > 50 µmol/kg.
Regarding `CCCN(CCC)[C@@H]1CCc2cccc(O)c2[C@@H]1C.Cl`, the ED50 in the test with Rattus norvegicus [2] and in the test with Rattus norvegicus [4] was > 50 µmol/kg throughout.
With `CCCN(CCC)[C@@H]1CCc2cccc(O)c2[C@H]1C`, the ED50 with Rattus norvegicus [1], in the test on Rattus norvegicus [2], in the test with Rattus norvegicus [3], in the test with Rattus norvegicus [4] and in the test with Rattus norvegicus [5] was > 50 µmol/kg in each case.
